Measurements as given in the EternaBench riboswitch data.

Tested on: MS2 coat protein
Experiment: apparent Kd, MS2 coat protein; higher = weaker binding; RNA-MaP array; FMN 200 µM where present
Summary of the method: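 In 100 mM Tris-HCl pH 7.5, 80 mM KCl, 4 mM MgCl2, BSA, DTT, yeast tRNA and Tween-20, SNAP-549-labelled MS2 coat protein was titrated from 0.7 or 1.5 nM, doubling to 3 µM, over designs transcribed by stalled E. coli RNA polymerase on Illumina sequencing-chip clusters. This was done first without ligand, then with ligand held constant. After green signal was normalised to red-channel RNA signal and control-cluster median Fmax, the apparent Kd was taken as the median of filtered per-cluster binding-curve fits.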

[1] = designed as: OFF switch for flavin mononucleotide, no ligand
[2] = ligand present: flavin mononucleotide, designed as: OFF switch for flavin mononucleotide
[3] = designed as: ON switch for flavin mononucleotide, no ligand
[4] = ligand present: flavin mononucleotide, designed as: ON switch for flavin mononucleotide

| Sequence | apparent Kd [1] [nM] | apparent Kd [2] [nM] | apparent Kd [3] [nM] | apparent Kd [4] [nM] |
| --- | --- | --- | --- | --- |
| GCCUUAUCCGUCAGGAUAUACAGCCGCUAGUUGUUGUAGAAGGGACAUGAGGAUCACCCAUGUACGUACCAUUG | 20.3 | 30.7 |  |  |
| UUUUACGUUUCGUAGCAGUGUCAUCGAGAAGGCCCUGACAUGAGGAUCACCCAUGUUGUUACAUGGGAGGAUAUCGAUGAUGGG |  |  | 41.3 | 6.93 |
| GGUGAAUGAACAUGAGGAUCACCCAUGUACAGGAAACUGAAUGAGGAUAUCCAUAGCAAAGCUAUGGAGAAGGUAUGGGUCACC |  |  | 40.5 | 44.9 |
| GCAGCGUAUGUAGGAUAUCGGUCAGUUUCUGAUCGAGAAGGACAUGAGGAUCACCCAUGUAAAUUACCGACUCUGUCGGGCUGC | 6.64 | 8.6 |  |  |
| CGGAUGUCAGGAUAUACGAACAUGUCGCCAGAUGUCAUGGUACAUGAGGAUCACCCAUGUAGAAGGGAGGUGGU | 160 | 331 |  |  |
| CCGAUAAAUGGAGGAUAUGGAGCCUUAUUGGCUCCAGAAGGCUAAUAACAUGAGGAUCACCCAUGUCGGCGGUCUAAUGACCGA |  |  | 81.3 | 33 |
| CUUUCGUGAGGAUAUGUGGCUUCGAUCGUGAGAUCGAGAAAACAGAAGGCACAUGAGGAUCACCCAUGUUCCUC | 41 | 515 |  |  |
| UUCAGCUUGACAGGAUAUACAUCACUGCGAAAGCAGUGUAUCUUAAUAACAUGAGGAUCACCCAUGUAGAAGGGUCGAGCUGAA | 18.4 | 32.7 |  |  |
| UGUUAAUUGUAGAAGGGUGACAUGAGGAUCACCCAUGUUCACAUGCGAUUUACGGCGCAUGUUCCACAGGAUAUACAGUUGAGU |  |  | 556 | 97.8 |
| CAGGUAGACUGAGGAUAUACAAUAAACAGCUAGUCUAUCUAGCUGUCCACAUGAGGAUCACCCAUGUAGAAGGCAGUCUGCCUG | 18.9 | 42 |  |  |
| ACAUGAGGAUCACCCAUGUGUACAUAGGAUAUUGAUGAUUAUGGUUUAAGAAAAGUAAUUGCCCACAAGAAGGAUGCCUCAUCU |  |  | 36.5 | 27.7 |
| GAUCCUUCUGUUAGGAUAUGCUUCGGGCUUCCGCAGCAGAAGGAACAUGAGGAUCACCCAUGUCAAAUAAAAUC | 22.9 | 94.1 |  |  |
| GGAUGACAAAGUCAUCCAUUACGAACAUGAGGAUCACCCAUGUAGGAUAUGCUUCUCAAAGAGAAGCAGAAGGACAUGUGUCUU | 30.1 | 157 |  |  |
| AAAUAAAUCACAGGAUAUCUAGGGAUACAUGAGGAUCACCCAUGUUUGCAAAGAGAAGGGUGACAGUAUUAUCAGAUCAACAAU |  |  | 210 | 38.1 |
| UAGGGUGUACGAGGAUAUGGGCAUUGGUGGAUCUCAGAAGGCGUAUACGCGCGCAGACAUGAGGAUCACCCAUGUACCCGGCUU |  |  | 62.8 | 23.6 |
| GUCGGAAACGACAAAAGUAGCAUAGGAGAAGGUUCAUUAAACAUGAGGAUCACCCAUGUAAUUGGGAAGGAUAUCCUAUGCUAC |  |  | 16.2 | 9.16 |
| GCAGUGCCAGCGGUACUGCCUCUAGCAGAAGGGUGACGAGACAUGAGGAUCACCCAUGUAGAGACACAGGAUAUGCACCAGCUU |  |  | 142 | 8.26 |
| CAGCGAAAGUAGAAGGCAGUACUGUUACAGUACUGAGGAUAUACAUGAGGAUCACCCAUGUAAUAAAGCUGGAAAUAUAUAAUU | 6.41 | 7.33 |  |  |
| UCACCUGCCGAGGAUAUGAACGUAUUGAAUUGAUUAGAAGGCGGCACAUGAGGAUCACCCAUGUCACUGCACGC | 11.7 | 11.5 |  |  |
| GCACUUAUAUUUGAACCGAUUCGAACAUGAGGAUCACCCAUGUAGGAUAUGCUAAAAGUUGUGAUGCAGAAGGACAUUAAGUGC | 5.44 | 6.74 |  |  |
| UCUUUAUUUGUGAGGAUAUCGAUAAAAUGGAUUGUCGAGAAGGCACAUGAGGAUCACCCAUGUAUUGAACAGCA | 59.2 | 212 |  |  |
| UUACUCAUGUAAGGAUAUGCAGCCGUUUCGGCUGCAGAAGGUACUAUAAUACAUGAGGAUCACCCAUGUCUAUAAACUAAAGAC |  |  | 84.2 | 45.8 |
| GGCGUGUGAGGAUAUCUGAUGUCUAACUUCGGUUAGACAUCAGAGAAGGCACAUGAGGAUCACCCAUGUCCGCC | 67.5 | 61.9 |  |  |
| GGGUGACAUGAGGAUCACCCAUGUCAGGAUAUGAUACUAUGUACUUCGGUACAUAGUAUCAGAAGGGACAUCAU | 284 | 29.9 |  |  |
| GUCAGCUAGUGAGGAUAUACAACACUGCUUCGGCAGUGUAUUAAGAUCACAUGAGGAUCACCCAUGUAGAAGGCACGAGCUGAU | 13.8 | 273 |  |  |
| GAUCAACAUGAGGAUCACCCAUGUGAGGAUAUGUAUCAUAGAUCUUCGGAUCUAUGAUACAGAAGGCAUGUGGA | 204 | 46.5 |  |  |
| UGGGUAAGUGUAGGAUAUUUAUAUUAAUAGUAUGGAGAAGGACAUGAGGAUCACCCAUGUACAGGGAGUUGCCCAUUUCCUCUC | 335 | 671 |  |  |
| GGCGGGAAUGAGAAGGGUCACAUGAGGAUCACCCAUGUGCUCUUCGCCGUGACAGGAUAUCAUUGCCGUCAGGUUAGAUUUUUG | 8.42 | 24.7 |  |  |

| Sequence | apparent Kd [1] [nM] | apparent Kd [2] [nM] | apparent Kd [3] [nM] | apparent Kd [4] [nM] |
| --- | --- | --- | --- | --- |
| AUAAUGAGUCAAGGAUAUCCGAGCUGAAUGCUUGGAGAAGGUGACAUGAGGAUCACCCAUGUCUCUCCGAGCAUGGUAUUCUCA | 28.4 | 26.6 |  |  |
| CGGCGCUGUCGAGAGGAUAUGCGGUGACGGACAUGAGGAUCACCCAUGUUAGCGAUAGCGUUACGGUAGAAGGCUCUACAGUCGC |  |  | 76.8 | 15.4 |
| GGUGCGUCUGUGAGGAUAUGCUGGUCCUUGGAUCAGCAGAAGGCACAUGAGGAUCACCCAUGUGGUGUCGUACC | 233 | 129 |  |  |
| GGGCCGGUGGAGAAGGAGCUUACGAAACGUAGGCUAGGAUAUCCACAUGAGGAUCACCCAUGUGGGAAUAUCUGAUUUUCACAG | 4.4 | 4.48 |  |  |
| CAGUAGAUCCGAGGAUAUACAAUCCGGAAACGGUACAUGAGGAUCACCCAUGUAGAAGGCGGAUCUACAGGUACUAAAGUACCG | 6.37 | 9.59 |  |  |
| UGCGCUGAGGGAGGAUAUGACAUGAGGAUCACCCAUGUGAUAGGUUUCUUGUCAGAAGGCCCGCAUGUACCAAAUUAGGUUUGU | 94 | 126 |  |  |
| AGAAAACAUGAGGAUCACCCAUGUGAGGAUAUGCAAAUAUAUACGAAAGAUUAUAAAAGCAGAAGGCACAAAAG | 111 | 130 |  |  |
| UAUUAUGUCAGAGGAUAUAUAAAUAAAUUUAUAACAUGAGGAUCACCCAUGUACUUUAGUGUGAGGUAGAAGGUUGAUAAGAUA |  |  | 37.2 | 22.6 |
| AACAAACAUGAGGAUCACCCAUGUAAGGAUAUACGAAACAAACAAACAAACAAACAAAGUAGAAGGUACAGGAA | 19.4 | 18.3 |  |  |
| ACGACGAAAGUCGAACGAUGAUCGAGAAGGACAUGAGGAUCACCCAUGUCCGCUGUAACAGCCAUGUAGGAUAUCGAUCAUCGA | 3.59 | 3.83 |  |  |
| UCCUCACAUGAGGAUCACCCAUGUGAGGAUAUCAGCGCGUACGGGUUUCCGUAGUGUUUGAGAAGGCAUUUGGG | 16.6 | 29 |  |  |
| GGAUAGAACAGAGGAUAUACGUGCUAGAGAUACUAGCAAAAUUUCCUCACAUGAGGAUCACCCAUGUAGAAGGCUGUCCUAUCG | 11.8 | 208 |  |  |
| CGCUAAGAUGGGUCUAAUGGAGCAUAGGAUAUGCUUGUACAUGAGGAUCACCCAUGUAAUAUUGUGCAGAAGGGUGCAUUUGCG |  |  | 127 | 61.7 |
| ACCUUACAUGAGGAUCACCCAUGUUAGGAUAUCUCGCUUGCGCUGUCACAGCGCAAGCAGAGAAGGGACGCGGG | 35.2 | 40.9 |  |  |
| AAAAUCUAUAGAGGAUAUCGUUUUUAAAGAAAAUGAGAAGGCUAACAAUCAUGAGGACAUGAGGAUCACCCAUGUUGUGACCAU |  |  | 19.6 | 10.2 |
| AAGUGCAUAGGAUAUAUAUGGAUAUACAUUUAUGUAGAACUACAUGAGGAUCACCCAUGUAGAAGGAUGCAAUA | 21.5 | 36.8 |  |  |
| AAUGGCUGGUGAACUUGGUCACAUGAGGAUCACCCAUGUUAUGAGGAUAUCGCUGCACAUUGACGUGAGAAGGCAUAGCAAGCC | 132 | 453 |  |  |
| AUGCUAGUGUGAGGAUAUUAUUGACAUGAGGAUCACCCAUGUGUGAGUCCAACAUGAGCUACAGUUAAGAAGGUACAUUAGCAU | 45.5 | 38.1 |  |  |
| CCCAAACUUGGGCUUGGUUGUGCAUAGGAUAUCCUUGGACAUGAGGAUCACCCAUGUACAACUGUGGAGAAGGGUGCAGGACCU |  |  | 39.1 | 16.4 |
| GUCAGCUCGUGAGGAUAUACAACACUGCUUCGGCAGUGUAUUAAGAUGACAUGAGGAUCACCCAUGUAGAAGGCACGAGCUGAU | 5.78 | 21 |  |  |
| GGUUGUCAUCGUCAUCCUUUCGGUACAUGAGGAUCACCCAUGUAGGAUAUGCUGCUCUCGGUGUGGCAGAAGGGCGUGUGUGUU | 24.4 | 39.5 |  |  |
| CAGCGCUGUUGAGAGGAUAUGCGGUGAUGGACAUGAGGAUCACCCAUGUUAGCGAUAGCAUUACGGUAGAAGGCUCUACAGCUGC |  |  | 18.5 | 12.3 |
| AAAGCGUGAGGAUAUGAGGCGCCGGGCCGGUUGGUGCGGAUUCAGAAGGCACAUGAGGAUCACCCAUGUAGGAA | 23.4 | 36.2 |  |  |
| AAUUUACAGCUAGGAUAUACAUGAGGAUCACCCAUGUAACGAUCGGAUCUUAUGAUCGUAUCCGUGUAGAAGGAGCAAAUAAGA | 6.46 | 6.39 |  |  |
| UAUUAGUGAGGAUAUGAGUCGUAGAACAAUAGUACUACGUCUCAGAAGGUACAUGAGGAUCACCCAUGUUCCUU | 12.7 | 14.4 |  |  |
| AUGUGUCUUCGCGUCCUGCCCGGACAUGAGGAUCACCCAUGUAGAAGGCGGUGGCAAUGCUAGACCGAGGAUAUACAUGCAAAC | 17.8 | 51.3 |  |  |
| GCAGGACAUGAGGAUCACCCAUGUUCAAAAUAUAGAGGAUAUGGAUACGGUAUAUCCGAACCAGAAGGCUACCUGC |  |  | 14.6 | 14 |
